{"source": "ChEMBL document CHEMBL4364271", "about": "“Unveiling the Importance of Amide Protons in CSP:ComD Interactions in Streptococcus pneumoniae” (ACS Med Chem Lett, 2019)", "key": {"Homo sapiens": {"species_on_record": "Homo sapiens", "assay": "Metabolic stability in aqueous ammonium carbonate solution assessed as trypsin/chymotrypsin (unknown origin)-mediated drug degradation by measuring half life at 0.05 ug/ml incubated in shaking conditions and measured for 24 hrs by RP-HPLC analysis"}, "[1]": {"assay": "Agonist activity at ComD1 receptor in Streptococcus pneumoniae D39 harboring pcomX/lacZ reporter gene incubated for 30 mins by ONPG based beta-galactosidase assay", "in_short": "(§1)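 Dose-response in wild-type lacZ reporter strains (comX promoter; D39 for ComD1, TIGR4 for ComD2) producing native CSP. Peptides tested over a range of concentrations. β-gal read-out (Miller units) normalized to native CSP. EC50 reported with 95% confidence interval.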"}, "[2]": {"assay": "Metabolic stability in human plasma assessed as half-life at 0.33 mM measured for 3 hrs by RP-HPLC analysis", "assay_type": "ADME, cell-free"}, "[3]": {"tested_on": "Streptococcus pneumoniae D39", "assay": "Agonist activity at ComD1 receptor in Streptococcus pneumoniae D39 harboring pcomX/lacZ reporter gene at 10 uM incubated for 30 mins by ONPG based beta-galactosidase assay relative to native CSP1", "in_short": "(§2)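 Single-dose screen of synthetic peptide at 10 μM in wild-type reporter strains (D39 for ComD1, TIGR4 for ComD2) producing their own CSP and carrying lacZ under the comX promoter. β-gal activity in Miller units normalized to native CSP (CSP1 or CSP2, 100%); DMSO 0%. Triplicates over three separate trials.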"}, "[4]": {"tested_on": "Streptococcus pneumoniae TIGR4", "assay": "Agonist activity at ComD2 receptor in Streptococcus pneumoniae TIGR4 harboring pcomX/lacZ reporter gene at 10 uM incubated for 30 mins by ONPG based beta-galactosidase assay relative to native CSP2", "in_short": "as §2"}, "[5]": {"assay": "Metabolic stability in aqueous ammonium carbonate solution assessed as trypsin/chymotrypsin (unknown origin)-mediated drug degradation by measuring half life at 0.05 ug/ml incubated in shaking conditions in presence of trypsin/chymotrpsin and measured for 48 hrs by RP-HPLC analysis", "assay_type": "ADME", "settings": "human"}, "[6]": {"assay": "Agonist activity at ComD2 receptor in Streptococcus pneumoniae TIGR4 harboring pcomX/lacZ reporter gene incubated for 30 mins by ONPG based beta-galactosidase assay", "in_short": "as §1"}, "[7]": {"tested_on": "Streptococcus pneumoniae D39", "assay": "Antagonist activity at ComD1 receptor in Streptococcus pneumoniae D39 harboring pcomX/lacZ reporter gene assessed as inhibiton of CSP1-stimulated maximum signal at 10 uM preincubated for 30 mins followed by 50 nM CSP1 addition by ONPG based beta-galactosidase assay relative to native CSP1", "in_short": "(§3)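 Inhibition screen: peptides at 10 μM against CSP1 50 nM (D39, ComD1) or CSP2 250 nM (TIGR4, ComD2), in comX-lacZ reporter strains. β-gal Miller units normalized to CSP alone (100%) and DMSO (0%). Triplicates over three separate trials.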"}, "[8]": {"tested_on": "Streptococcus pneumoniae TIGR4", "assay": "Antagonist activity at ComD2 receptor in Streptococcus pneumoniae TIGR4 harboring pcomX/lacZ reporter gene assessed as inhibition of CSP2-stimulated maximum signal at 10 uM preincubated for 30 mins followed by 250 nM CSP2 addition by ONPG based beta-galactosidase assay relative to native CSP2", "in_short": "as §3"}, "[9]": {"assay": "Antagonist activity at ComD2 receptor in Streptococcus pneumoniae TIGR4 harboring pcomX/lacZ reporter gene assessed as inhibition of CSP2-stimulated maximum signal preincubated for 30 mins followed by 250 nM native CSP2 addition by ONPG based beta-galactosidase assay", "in_short": "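Comx-lacZ β-gal reporter inhibition in D39 (ComD1, CSP1 50 nM) or TIGR4 (ComD2, CSP2 250 nM). Peptides tested over a range of concentrations against the stimulating CSP. Miller units normalized to CSP alone. IC50 given with 95% confidence interval.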"}, "[10]": {"assay": "Solubility of the compound in ammonium carbonate solution at pH 8", "assay_type": "physicochemical", "settings": "buffer"}}, "note": "pEC50, pIC50: −log10 of the molar value. The source made the active and inactive calls. No cut-off for these calls is given here. Non-standard residues stand in square brackets, D forms with d. Residues, ends and D or L forms follow the SMILES beside them. NMeF = CN[C@@H](Cc1ccccc1)C(=O)O; NMeE = CN[C@@H](CCC(=O)O)C(=O)O; NMeK = CN[C@@H](CCCCN)C(=O)O; NMeM = CN[C@@H](CCSC)C(=O)O"}
{"smiles": "CC[C@H](C)[C@H](NC(=O)[C@H](Cc1ccccc1)NC(=O)[C@H](CC(=O)O)NC(=O)[C@H](CCCNC(=N)N)NC(=O)[C@H](Cc1ccccc1)NC(=O)[C@H](Cc1ccccc1)NC(=O)[C@H](CCCCN)NC(=O)[C@H](CO)NC(=O)[C@H](CC(C)C)NC(=O)[C@H](CCCNC(=N)N)NC(=O)[C@H](CCSC)NC(=O)[C@@H](N)CCC(=O)O)C(=O)N[C@@H](CC(C)C)C(=O)N[C@@H](CCC(N)=O)C(=O)N[C@@H](CCCNC(=N)N)C(=O)N[C@@H](CCCCN)C(=O)N[C@@H](CCCCN)C(=O)O", "values": [{"measurement": "T1/2", "setting": "Homo sapiens", "result": 1.5, "unit": "h"}, {"measurement": "pEC50", "setting": "[1]", "result": 8.00}]}
{"smiles": "CC[C@H](C)[C@H](NC(=O)[C@H](Cc1ccccc1)NC(=O)[C@H](CC(=O)O)NC(=O)[C@H](CCCNC(=N)N)NC(=O)[C@H](Cc1ccccc1)NC(=O)[C@H](Cc1ccccc1)N(C)C(=O)[C@H](CCCCN)NC(=O)[C@H](CO)NC(=O)[C@H](CC(C)C)NC(=O)[C@H](CCCNC(=N)N)NC(=O)[C@H](CCSC)NC(=O)[C@@H](N)CCC(=O)O)C(=O)N[C@@H](CC(C)C)C(=O)N[C@@H](CCC(N)=O)C(=O)N[C@@H](CCCNC(=N)N)C(=O)O", "note": "(H-EMRLSK[NMeF]FRDFILQR-OH)", "values": [{"measurement": "half-life at 330 µM", "setting": "[2]", "result": "< 0.5", "unit": "h"}, {"measurement": "Activity", "setting": "[3]", "result": "> 75", "unit": "%"}, {"measurement": "Activity", "setting": "[4]", "result": "inactive"}, {"measurement": "pEC50", "setting": "[1]", "result": 6.55}, {"measurement": "half-life at 0.05 ug/ml", "setting": "[5]", "result": "> 48", "unit": "h"}]}
{"smiles": "CC[C@H](C)[C@H](NC(=O)[C@H](Cc1ccccc1)NC(=O)[C@H](CC(=O)O)NC(=O)[C@H](CCCNC(=N)N)NC(=O)[C@H](Cc1ccccc1)NC(=O)[C@H](Cc1ccccc1)NC(=O)[C@H](CCCCN)N(C)C(=O)[C@H](CO)NC(=O)[C@H](CC(C)C)NC(=O)[C@H](CCCNC(=N)N)NC(=O)[C@H](CCSC)NC(=O)[C@@H](N)CCC(=O)O)C(=O)N[C@@H](CC(C)C)C(=O)N[C@@H](CCC(N)=O)C(=O)N[C@@H](CCCNC(=N)N)C(=O)O", "note": "(H-EMRLS[NMeK]FFRDFILQR-OH)", "values": [{"measurement": "half-life at 330 µM", "setting": "[2]", "result": "< 0.5", "unit": "h"}, {"measurement": "Activity", "setting": "[3]", "result": "> 75", "unit": "%"}, {"measurement": "Activity", "setting": "[4]", "result": "inactive"}, {"measurement": "pEC50", "setting": "[6]", "result": "< 6.00"}, {"measurement": "pEC50", "setting": "[1]", "result": 7.19}, {"measurement": "half-life at 0.05 ug/ml", "setting": "[5]", "result": "> 48", "unit": "h"}]}
{"smiles": "CC[C@H](C)[C@H](NC(=O)[C@H](CCCNC(=N)N)NC(=O)[C@H](CCSC)N(C)C(=O)[C@@H](N)CCC(=O)O)C(=O)N[C@@H](CO)C(=O)N[C@@H](CCCNC(=N)N)C(=O)N[C@H](C(=O)N[C@H](C(=O)N[C@@H](CC(C)C)C(=O)N[C@@H](CC(=O)O)C(=O)N[C@@H](Cc1ccccc1)C(=O)N[C@@H](CC(C)C)C(=O)N[C@@H](Cc1ccccc1)C(=O)O)[C@@H](C)CC)[C@@H](C)CC", "note": "(H-E[NMeM]RISRIILDFLF-OH)", "values": [{"measurement": "Activity", "setting": "[3]", "result": "inactive"}, {"measurement": "inhibition", "setting": "[7]", "result": "inactive"}, {"measurement": "inhibition", "setting": "[8]", "result": "> 50", "unit": "%"}, {"measurement": "pIC50", "setting": "[9]", "result": "< 6.00"}, {"measurement": "solubility", "setting": "[10]", "result": "Insoluble"}]}
{"smiles": "CC[C@H](C)[C@H](NC(=O)[C@H](CCCNC(=N)N)NC(=O)[C@H](CCSC)NC(=O)[C@H](CCC(=O)O)NC)C(=O)N[C@@H](CO)C(=O)N[C@@H](CCCNC(=N)N)C(=O)N[C@H](C(=O)N[C@H](C(=O)N[C@@H](CC(C)C)C(=O)N[C@@H](CC(=O)O)C(=O)N[C@@H](Cc1ccccc1)C(=O)N[C@@H](CC(C)C)C(=O)N[C@@H](Cc1ccccc1)C(=O)O)[C@@H](C)CC)[C@@H](C)CC", "note": "(H-[NMeE]MRISRIILDFLF-OH)", "values": [{"measurement": "Activity", "setting": "[3]", "result": "inactive"}, {"measurement": "inhibition", "setting": "[7]", "result": "inactive"}, {"measurement": "inhibition", "setting": "[8]", "result": "> 50", "unit": "%"}, {"measurement": "pIC50", "setting": "[9]", "result": "< 6.00"}, {"measurement": "solubility", "setting": "[10]", "result": "Insoluble"}]}
